Holding throughout (format): functional, cell-based
The test system of one test is HepG2. The test can be described thus: Cytotoxicity against human HepG2 cells assessed as reduction in cell viability incubated for 24 hrs by MTT assay. Particulars: HepG2, 24 h. In short, it runs like this:
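HepG2 (ATCC) grown in Eagle's MEM with 10% FBS, 2 mM L-glutamine, 1 mM sodium pyruvate and 100 μM nonessential amino acids at 37 °C, 5% CO2. Seeded at 20000 cells/well for the 24 h assay. Compounds were run in triplicate at 10 two-fold dilutions from 40 μg/mL, with 0.5% DMSO maximum. Viability was read by MTT reduction and IC50 determined.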
Background: Tetrazolium assays rely on reduction of a dye to a coloured formazan, in cell work by metabolically active cells.

The test system of the next test is MCF7. Briefly: Cytotoxicity against human MCF7 cells assessed as reduction in cell viability incubated for 24 hrs by MTT assay. Particulars: MCF7, 24 h. In short, it runs like this: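 MCF-7 (ATCC HTB-22) kept in MEM with 10% FBS, glutamine, pyruvate and nonessential amino acids plus 0.01 mg/mL bovine insulin at 37 °C, 5% CO2. Plated at 30000 cells/well for the 24 h exposure. Triplicate 10-point, 2-fold serial dilutions from 40 μg/mL were used, with DMSO ≤0.5%. MMS served as positive control. The MTT viability read-out gave the IC50.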

Another test relates to MIA PaCa-2. The test can be described thus: Cytotoxicity against human MIAPaCa2 cells assessed as reduction in cell viability incubated for 24 hrs by MTT assay. Particulars: MIA PaCa-2, 24 h. In short, it runs like this: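 MiaPaca_2 (ATCC CRL-1420) cultured in DMEM with 10% FBS, 2.5% horse serum, 1% L-glutamine and 1% penicillin/streptomycin at 37 °C, 5% CO2. Seeding was 20000 cells/well for the 24 h assay. Compounds were tested in triplicate over 10 two-fold dilutions from a 40 μg/mL top concentration, with 0.5% DMSO as negative control. MTT reduction was used for IC50.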

Eight compounds from ChEMBL document CHEMBL4043076, “Hormonemate Derivatives from Dothiora sp., an Endophytic Fungus” (J Nat Prod, 2017) can be followed below.

Molecules are shown by their SMILES.

One may read the IC50 as the concentration at which inhibition is half-maximal. `CC[C@H](C)[C@@H](O)C(=O)O[C@@H](C(=O)O[C@@H](C(=O)O[C@@H](C(=O)OC[C@@H](O)[C@@H](O)[C@H](O)CO)[C@@H](C)CC)[C@@H](C)CC)[C@@H](C)CC`: the IC50 in the test with HepG2, in the test on MCF7 and in the test with MIA PaCa-2 was greater than 65.7 µM in each case.
For `CC[C@H](C)[C@@H](O)C(=O)O[C@@H](C(=O)O[C@@H](C(=O)O[C@@H](C(=O)O[C@@H](C(=O)O[C@H](CO)[C@@H](O)[C@H](O)[C@H](O)CO)[C@@H](C)CC)[C@@H](C)CC)[C@@H](C)CC)[C@@H](C)CC`, the 50% inhibitory concentration (IC50) in the test with HepG2 was 36.2 µM; with MCF7, 18.3 µM; in the test on MIA PaCa-2 it was greater than 53.2 µM.
As for `CC[C@H](C)[C@@H](O)C(=O)O[C@@H](C(=O)O[C@@H](C(=O)O[C@@H](C(=O)O[C@@H](C(=O)O[C@H](CO)[C@@H](O)[C@H](O)CO)[C@@H](C)CC)[C@@H](C)CC)[C@@H](C)CC)[C@@H](C)CC`, the IC50 in the test on HepG2 was 26.2 µM; in the test with MCF7 it was 19 µM; in the test with MIA PaCa-2 it was 36.4 µM.
Take `CC[C@H](C)[C@@H](O)C(=O)O[C@@H](C(=O)O[C@@H](C(=O)O[C@@H](C(=O)O[C@@H](C(=O)OC[C@@H](O)[C@@H](O)CO)[C@@H](C)CC)[C@@H](C)CC)[C@@H](C)CC)[C@@H](C)CC`: the figures for the IC50 with HepG2, in the test with MCF7 and in the test on MIA PaCa-2 were 28.7 µM, 11.1 µM and greater than 57.8 µM, respectively.
In the case of `CC[C@H](C)[C@@H](O)C(=O)O[C@@H](C(=O)O[C@@H](C(=O)O[C@@H](C(=O)O[C@@H](C(=O)O[C@@H]([C@H](O)[C@H](O)CO)[C@H](O)CO)[C@@H](C)CC)[C@@H](C)CC)[C@@H](C)CC)[C@@H](C)CC`, the IC50 with HepG2 is greater than 53.2 µM; with MCF7 it was 27.8 µM; in the test on MIA PaCa-2, greater than 53.2 µM.
As to `CC[C@H](C)[C@@H](O)C(=O)O[C@@H](C(=O)O[C@@H](C(=O)O[C@@H](C(=O)O[C@@H](C(=O)OC[C@@H](O)[C@@H](O)[C@H](O)CO)[C@@H](C)CC)[C@@H](C)CC)[C@@H](C)CC)[C@@H](C)CC`, the figures for the half-inhibitory concentration (IC50) in the test with HepG2, in the test on MCF7 and in the test on MIA PaCa-2 were 29 µM, 15.6 µM and greater than 55.4 µM, respectively.
Taken in the same sequence, the figures for `CC[C@H](C)[C@@H](O)C(=O)O[C@@H](C(=O)O[C@@H](C(=O)O[C@@H](C(=O)O[C@@H](C(=O)OC[C@@H](O)[C@@H](O)[C@H](O)[C@H](O)CO)[C@@H](C)CC)[C@@H](C)CC)[C@@H](C)CC)[C@@H](C)CC` were greater than 53.2 µM, 24.3 µM and greater than 53.2 µM.
`COc1cccc2c1C(=O)c1c(O)c3c(c(O)c1C2=O)C[C@@](O)(C(=O)CO)C[C@@H]3O[C@H]1C[C@H](N)[C@H](O)[C@H](C)O1` [DOXORUBICIN]: the IC50 in the test on HepG2 is 0.2 µM; in the test with MIA PaCa-2 it was 1.9 µM.
